Laboratory results taken from ChEMBL document CHEMBL1127300, “Identification, synthesis, and characterization of a unique class of N-methyl-D-aspartate antagonists. The 6,11-ethanobenzo[b]quinolizinium cation” (J Med Chem, 1994).
Structures can show the parent of a compound that is named as a salt.

How the values were obtained:
Glutamate NMDA receptor [1] = test: Binding affinity was determined towards NMDA receptor using [3H]thienylcyclidine as radioligand; assay type: protein-complex assay
Summary of the method: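 Rat (male Sprague–Dawley) whole-brain membranes, washed three times in 50 mM Tris-HCl pH 7.7 and resuspended in 5 mM Tris-HCl at 0.5 mg protein/tube. About 1 nM [3H]TCP final with varied test concentrations. 25 min at room temperature. Nonspecific binding defined with 100 μM PCP. Filtration on PEI-soaked glass-fibre filters and scintillation counting.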

Mus musculus [2] = organism: Mus musculus; test: In vitro neuroprotective efficacy determined to protect cultured mouse cortical neurons from an excitotoxic exposure to NMDA; assay type: functional
Mus musculus [3] = organism: Mus musculus; test: In vitro for neuroprotective efficacy to protect cultured cortical neurons from an excitotoxic exposure to NMDA receptor.; assay type: functional
Mus musculus [4] = organism: Mus musculus; test: Electrophysiological responses in open channel block to NMDA were recorded in 13-day old mouse cortical neuronal cultures.; assay type: functional
[5] = Ratio between closed channel blockade to open channel blockade; assay type: functional
Summary of the method: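 Whole-cell voltage clamp at −60 mV, room temperature (ca. 23 °C), in day-13 mouse cortical neurons; 100 μM NMDA. Open-channel block: NMDA with compound for 300 s; current at 300 s normalized to peak, % inhibition vs controls. Closed-channel block: 30 min with compound plus 10 μM 7-chlorokynurenate without NMDA, 1–2 min wash, then NMDA response vs two baseline responses. IC50 from Hill-type fit.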

Mus musculus [6] = organism: Mus musculus; test: Percent inhibition of radioligand [3H]-LSD binding to 5-HT receptor at 10 uM concentration
[7] = target: Alpha-1 adrenergic receptor (Mus musculus) (UniProt P97714+P97717+P97718); test: Percent inhibition of radioligand [3H]prazosin binding to alpha-1 receptor at 10 uM concentration; assay type: protein assay
Sequence of Alpha-1 adrenergic receptor (Mus musculus) (P97714 whole entry, looked up): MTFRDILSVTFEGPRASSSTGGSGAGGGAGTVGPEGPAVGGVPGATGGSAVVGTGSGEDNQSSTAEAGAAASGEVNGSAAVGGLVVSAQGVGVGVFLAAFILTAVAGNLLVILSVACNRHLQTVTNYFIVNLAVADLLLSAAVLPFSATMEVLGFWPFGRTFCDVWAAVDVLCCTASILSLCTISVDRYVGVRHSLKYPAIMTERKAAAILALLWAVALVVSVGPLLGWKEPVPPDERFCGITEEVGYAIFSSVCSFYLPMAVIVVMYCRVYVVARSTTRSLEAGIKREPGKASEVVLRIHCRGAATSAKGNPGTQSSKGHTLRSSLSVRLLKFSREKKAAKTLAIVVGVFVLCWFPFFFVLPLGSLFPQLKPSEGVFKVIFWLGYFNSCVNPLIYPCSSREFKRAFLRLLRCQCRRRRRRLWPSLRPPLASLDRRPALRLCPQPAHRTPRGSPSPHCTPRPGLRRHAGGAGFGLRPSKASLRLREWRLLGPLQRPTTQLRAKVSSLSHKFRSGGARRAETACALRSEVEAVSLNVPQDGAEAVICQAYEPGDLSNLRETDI
Sequence of Alpha-1 adrenergic receptor (Mus musculus) (P97717 whole entry, looked up): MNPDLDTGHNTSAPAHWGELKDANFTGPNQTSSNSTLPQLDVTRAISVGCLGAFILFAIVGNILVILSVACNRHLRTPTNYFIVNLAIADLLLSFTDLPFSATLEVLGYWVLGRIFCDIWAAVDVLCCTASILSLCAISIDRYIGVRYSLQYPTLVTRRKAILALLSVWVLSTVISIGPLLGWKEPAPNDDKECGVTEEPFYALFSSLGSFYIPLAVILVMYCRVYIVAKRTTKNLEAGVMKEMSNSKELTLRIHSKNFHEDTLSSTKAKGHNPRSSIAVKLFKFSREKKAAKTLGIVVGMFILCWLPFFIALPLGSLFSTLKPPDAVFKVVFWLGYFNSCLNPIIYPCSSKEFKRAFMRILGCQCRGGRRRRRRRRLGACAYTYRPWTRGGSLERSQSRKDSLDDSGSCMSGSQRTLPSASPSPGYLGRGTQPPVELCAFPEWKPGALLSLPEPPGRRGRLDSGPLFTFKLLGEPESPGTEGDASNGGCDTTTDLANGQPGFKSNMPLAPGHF
Sequence of Alpha-1 adrenergic receptor (Mus musculus) (P97718 whole entry, looked up): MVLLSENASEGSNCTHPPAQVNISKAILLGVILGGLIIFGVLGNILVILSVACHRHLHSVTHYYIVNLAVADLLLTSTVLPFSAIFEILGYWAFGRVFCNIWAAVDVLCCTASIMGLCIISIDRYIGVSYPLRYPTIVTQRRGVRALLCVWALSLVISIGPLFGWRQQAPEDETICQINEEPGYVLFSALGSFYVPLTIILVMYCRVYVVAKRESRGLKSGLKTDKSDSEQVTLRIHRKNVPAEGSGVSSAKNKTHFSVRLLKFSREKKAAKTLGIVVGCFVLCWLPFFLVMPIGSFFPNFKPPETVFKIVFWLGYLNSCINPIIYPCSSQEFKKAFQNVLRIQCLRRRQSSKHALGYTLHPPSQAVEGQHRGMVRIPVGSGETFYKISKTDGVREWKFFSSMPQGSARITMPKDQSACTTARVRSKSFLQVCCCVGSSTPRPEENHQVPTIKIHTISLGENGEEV

[8] = target: Beta-adrenergic receptor (Mus musculus) (UniProt P34971+P18762+P25962); test: Percent inhibition of radioligand [3H]DHAP binding to beta receptor at 10 uM concentration; assay type: protein assay
Sequence of Beta-adrenergic receptor (Mus musculus) (P18762 whole entry, looked up): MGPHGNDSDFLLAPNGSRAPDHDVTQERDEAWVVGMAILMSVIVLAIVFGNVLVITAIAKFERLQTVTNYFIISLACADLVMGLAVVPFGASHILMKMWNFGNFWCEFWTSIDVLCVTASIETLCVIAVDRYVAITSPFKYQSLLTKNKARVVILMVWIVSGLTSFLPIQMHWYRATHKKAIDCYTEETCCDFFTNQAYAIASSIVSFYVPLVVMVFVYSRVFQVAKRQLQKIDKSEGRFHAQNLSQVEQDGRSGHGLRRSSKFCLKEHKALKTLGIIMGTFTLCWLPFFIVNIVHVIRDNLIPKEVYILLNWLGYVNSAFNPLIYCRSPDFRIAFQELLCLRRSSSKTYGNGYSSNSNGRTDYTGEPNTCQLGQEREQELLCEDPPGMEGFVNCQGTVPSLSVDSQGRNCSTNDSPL
Sequence of Beta-adrenergic receptor (Mus musculus) (P25962 whole entry, looked up): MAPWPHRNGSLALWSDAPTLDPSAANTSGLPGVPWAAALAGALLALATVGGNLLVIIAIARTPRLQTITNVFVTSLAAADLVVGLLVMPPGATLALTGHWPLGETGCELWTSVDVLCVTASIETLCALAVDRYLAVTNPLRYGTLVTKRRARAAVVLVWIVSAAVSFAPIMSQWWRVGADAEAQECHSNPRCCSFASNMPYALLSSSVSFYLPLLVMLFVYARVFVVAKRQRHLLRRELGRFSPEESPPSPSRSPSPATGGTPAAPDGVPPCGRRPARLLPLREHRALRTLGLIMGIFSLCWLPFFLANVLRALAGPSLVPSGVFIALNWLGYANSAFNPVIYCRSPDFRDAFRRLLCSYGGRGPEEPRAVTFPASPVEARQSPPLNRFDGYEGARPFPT
Sequence of Beta-adrenergic receptor (Mus musculus) (P34971 whole entry, looked up): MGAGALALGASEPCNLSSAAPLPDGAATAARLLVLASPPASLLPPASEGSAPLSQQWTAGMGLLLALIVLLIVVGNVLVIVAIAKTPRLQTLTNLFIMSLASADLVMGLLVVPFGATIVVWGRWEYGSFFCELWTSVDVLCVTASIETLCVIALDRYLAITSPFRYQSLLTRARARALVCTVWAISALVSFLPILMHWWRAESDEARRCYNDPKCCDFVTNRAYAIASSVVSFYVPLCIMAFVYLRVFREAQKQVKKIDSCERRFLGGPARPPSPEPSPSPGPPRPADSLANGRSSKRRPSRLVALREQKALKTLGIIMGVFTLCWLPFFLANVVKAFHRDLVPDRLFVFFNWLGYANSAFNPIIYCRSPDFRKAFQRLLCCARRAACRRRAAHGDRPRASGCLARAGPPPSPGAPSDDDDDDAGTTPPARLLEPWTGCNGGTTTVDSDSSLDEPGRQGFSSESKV

[9] = target: Histamine H1 receptor (Mus musculus) (UniProt P70174); test: Percent inhibition of radioligand [3H]pyrilamine binding to H1 receptor at 10 uM concentration
Sequence of Histamine H1 receptor (Mus musculus) (P70174 whole entry): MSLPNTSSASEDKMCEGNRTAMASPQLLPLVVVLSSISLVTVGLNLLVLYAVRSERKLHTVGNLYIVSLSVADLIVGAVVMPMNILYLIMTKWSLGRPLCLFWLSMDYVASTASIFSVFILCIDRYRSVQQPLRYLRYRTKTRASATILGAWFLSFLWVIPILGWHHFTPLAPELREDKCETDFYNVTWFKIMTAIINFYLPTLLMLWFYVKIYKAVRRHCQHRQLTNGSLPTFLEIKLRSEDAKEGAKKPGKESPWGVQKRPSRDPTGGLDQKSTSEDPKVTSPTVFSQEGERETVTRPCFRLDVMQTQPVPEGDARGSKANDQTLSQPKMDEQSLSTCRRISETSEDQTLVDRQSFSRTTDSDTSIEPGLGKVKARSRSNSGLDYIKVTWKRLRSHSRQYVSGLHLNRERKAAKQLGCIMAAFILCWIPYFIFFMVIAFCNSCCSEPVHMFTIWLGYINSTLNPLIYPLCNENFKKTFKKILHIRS

[10] = target: Muscarinic acetylcholine receptor (Mus musculus) (UniProt Q920H4+Q9ERZ4+P12657+P32211+Q9ERZ3); test: Percent inhibition of radioligand [3H]QNB binding to muscarinic receptor at 10 uM concentration; assay type: protein assay
[11] = target: Opioid receptor (Mus musculus) (UniProt P42866+P32300+P33534); test: Percent inhibition of radioligand [3H]-naxalone binding to opiate receptor at 10 uM concentration; assay type: protein assay
[12] = target: D(1A) dopamine receptor (Mus musculus) (UniProt Q61616); test: Percent inhibition of radioligand [3H]SCH-23390 binding to dopamine receptor D1 at 10 uM concentration
Sequence of D(1A) dopamine receptor (Mus musculus) (Q61616 whole entry): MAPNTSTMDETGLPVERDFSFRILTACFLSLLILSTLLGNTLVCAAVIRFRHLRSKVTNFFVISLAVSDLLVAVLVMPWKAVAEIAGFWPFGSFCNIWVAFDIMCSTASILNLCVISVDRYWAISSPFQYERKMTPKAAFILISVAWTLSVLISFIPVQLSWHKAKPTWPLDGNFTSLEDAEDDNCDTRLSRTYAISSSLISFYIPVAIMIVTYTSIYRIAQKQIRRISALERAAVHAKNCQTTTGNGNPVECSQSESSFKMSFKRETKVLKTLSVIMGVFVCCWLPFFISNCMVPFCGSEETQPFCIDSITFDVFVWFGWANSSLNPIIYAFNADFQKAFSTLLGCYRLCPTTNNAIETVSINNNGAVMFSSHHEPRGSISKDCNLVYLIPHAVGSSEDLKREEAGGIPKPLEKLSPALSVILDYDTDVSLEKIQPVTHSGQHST

[13] = Percent inhibition of […] binding to GABA-A benzodiazepine receptor at 10 uM
[14] = target: Alpha-2 adrenergic receptor (Mus musculus) (UniProt P30545+Q01338+Q01337); test: Percent inhibition of radioligand [3H]rauwolscine binding to alpha-2 receptor at 10 uM concentration; assay type: protein assay
[15] = target: D(2) dopamine receptor (Mus musculus) (UniProt P61168); test: Percent inhibition of radioligand [3H]raclopride binding to D2 receptor at 10 uM concentration
Sequence of D(2) dopamine receptor (Mus musculus) (P61168 whole entry): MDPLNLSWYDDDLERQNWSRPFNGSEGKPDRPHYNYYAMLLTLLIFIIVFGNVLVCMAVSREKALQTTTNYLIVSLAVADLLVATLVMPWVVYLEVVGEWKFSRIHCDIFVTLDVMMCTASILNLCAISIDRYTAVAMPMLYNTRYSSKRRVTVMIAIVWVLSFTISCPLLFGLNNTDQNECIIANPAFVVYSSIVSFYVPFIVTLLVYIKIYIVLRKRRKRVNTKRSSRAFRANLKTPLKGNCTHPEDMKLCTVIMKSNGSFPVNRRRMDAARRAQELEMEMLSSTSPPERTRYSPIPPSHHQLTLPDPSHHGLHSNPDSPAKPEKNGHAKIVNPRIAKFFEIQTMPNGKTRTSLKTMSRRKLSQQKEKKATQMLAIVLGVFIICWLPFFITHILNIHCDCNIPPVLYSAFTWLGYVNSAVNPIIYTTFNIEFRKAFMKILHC

[16] = Percent inhibition of radioligand [3H]NECA binding to A1,A2 receptor at 10 uM concentration
[17] = target: Sigma non-opioid intracellular receptor 1 (Mus musculus) (UniProt O55242); test: Percent inhibition of radioligand [3H]DTG binding to sigma receptor at 10 uM concentration
Sequence of Sigma non-opioid intracellular receptor 1 (Mus musculus) (O55242 whole entry): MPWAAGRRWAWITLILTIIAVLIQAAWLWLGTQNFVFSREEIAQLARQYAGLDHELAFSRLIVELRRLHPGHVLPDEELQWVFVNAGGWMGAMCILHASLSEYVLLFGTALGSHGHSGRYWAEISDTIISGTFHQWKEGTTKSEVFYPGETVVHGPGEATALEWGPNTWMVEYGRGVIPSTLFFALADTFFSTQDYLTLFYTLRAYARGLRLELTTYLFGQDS

[18] = target: D(1A) dopamine receptor (Mus musculus) (UniProt Q61616); test: Percent inhibition of radioligand [3H]SCH-23,390 binding to dopamine receptor D1 at 10 uM concentration
Glutamate NMDA receptor [19] = test: Binding affinity was determined towards NMDA receptor using [3H]TCP as radioligand in rat
Summary of the method: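 Rat (male Sprague–Dawley) whole-brain membranes, washed three times in 50 mM Tris-HCl pH 7.7 and resuspended in 5 mM Tris-HCl at 0.5 mg protein/tube. About 1 nM [3H]TCP final with varied test concentrations. 25 min at room temperature. Nonspecific binding defined with 100 μM PCP. Filtration on PEI-soaked glass-fibre filters and scintillation counting. Ki from EBDA/LIGAND; mean ± SEM of ≥3 determinations in triplicate.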

Mus musculus [20] = organism: Mus musculus; test: Electrophysiological responses in closed channel block to NMDA were recorded in 13-day old mouse cortical neuronal cultures.; assay type: functional

CCOC1(OCC)C2c3cc(C(F)(F)F)ccc3C([n+]3ccccc32)C1(C)C (configuration not stated)
Ki (Glutamate NMDA receptor [1]): 401 nM

CCOC1(OCC)C2c3cc(Br)ccc3C([n+]3ccccc32)C1(C)C.[O-][Cl+3]([O-])([O-])[O-] (configuration not stated)
IC50 (Mus musculus [2]; Mus musculus): 173 nM | Ki (Glutamate NMDA receptor [1]): 52 nM

CCOC1(OCC)C2c3ccccc3C([n+]3c(C)cccc32)C1(C)C (configuration not stated)
Ki (Glutamate NMDA receptor [1]): 314 nM

CCOC1(OCC)C2c3cc([N+](=O)[O-])ccc3C([n+]3ccccc32)C1(C)C.[O-][Cl+3]([O-])([O-])[O-] (configuration not stated)
Ki (Glutamate NMDA receptor [1]): 2760 nM | IC50 (Mus musculus [3]): 15300 nM

CCOC1(OCC)C2c3c(OC)cccc3C([n+]3ccccc32)C1(C)C (configuration not stated)
IC50 (Mus musculus [2]; Mus musculus): 22 nM | Ki (Glutamate NMDA receptor [1]): 13 nM

CCOC1(OCC)C2c3cccc(OC)c3C([n+]3ccccc32)C1(C)C (configuration not stated)
Ki (Glutamate NMDA receptor [1]): 1840 nM

COC1(OC)C2c3ccccc3C([n+]3ccccc32)C1(C)C (configuration not stated)
Ki (Glutamate NMDA receptor [1]): 103 nM

CCOC1(OCC)C2c3cc(Cl)ccc3C([n+]3ccccc32)C1(C)C (configuration not stated)
Ki (Glutamate NMDA receptor [1]): 12 nM

CCOC1(OCC)C2c3c(OC(C)C)cccc3C([n+]3ccccc32)C1(C)C (configuration not stated)
Ki (Glutamate NMDA receptor [1]): 48 nM

CCOC1(OCC)C2c3cccc(C)c3C([n+]3ccccc32)C1(C)C (configuration not stated)
Ki (Glutamate NMDA receptor [1]): 455 nM

CCOC1(OCC)C2c3cc(OC)ccc3C([n+]3ccccc32)C1(C)C (configuration not stated)
IC50 (Mus musculus [2]; Mus musculus): 157 nM | Ki (Glutamate NMDA receptor [1]): 4 nM

CC1(C)C2c3ccccc3C(c3cccc[n+]32)C12OCCCO2 (configuration not stated)
Ki (Glutamate NMDA receptor [1]): 2900 nM

CCOC1(OCC)C2c3ccccc3C([n+]3ccccc32)C1(CC)CC (configuration not stated)
Ki (Glutamate NMDA receptor [1]): 11 nM

CCOC1(OCC)CC2c3ccccc3C1c1cccc[n+]12 (configuration not stated)
IC50 (Mus musculus [2]; Mus musculus): 95000 nM | Ki (Glutamate NMDA receptor [1]): 3800 nM

CCOC1(OCC)C2c3c(C)cccc3C([n+]3ccccc32)C1(C)C (configuration not stated)
Ki (Glutamate NMDA receptor [1]): 46 nM

CC1(C)C2c3ccccc3C(c3cccc[n+]32)C12OCCO2 (configuration not stated)
Ki (Glutamate NMDA receptor [1]): 3460 nM

CCOC1(OCC)C2c3c(O)cccc3C([n+]3ccccc32)C1(C)C (configuration not stated)
Ki (Glutamate NMDA receptor [1]): 8 nM

CCOC1(OCC)C2c3c(OC)ccc(OC)c3C([n+]3ccccc32)C1(C)C (configuration not stated)
Ki (Glutamate NMDA receptor [1]): > 10000 nM

CCOC1(OCC)C2c3c(Br)cccc3C([n+]3ccccc32)C1(C)C.[O-][Cl+3]([O-])([O-])[O-] (configuration not stated)
IC50 (Mus musculus [2]; Mus musculus): 1040 nM | Ki (Glutamate NMDA receptor [1]): 132 nM

CCCOC1(OCCC)C2c3ccccc3C([n+]3ccccc32)C1(C)C.[O-][Cl+3]([O-])([O-])[O-] (configuration not stated)
IC50 (Mus musculus [2]; Mus musculus): 85 nM | Ki (Glutamate NMDA receptor [1]): 12 nM

CCOC1(OCC)C2c3ccccc3C([n+]3ccccc32)C1(OCC)OCC (configuration not stated)
Ki (Glutamate NMDA receptor [1]): 4990 nM

CC1(C)C(=O)C2c3ccccc3C1[n+]1ccccc12 (configuration not stated)
Ki (Glutamate NMDA receptor [1]): > 10000 nM

CCOC1(OCC)C2c3ccccc3C([n+]3cccc(OC)c32)C1(C)C (configuration not stated)
Ki (Glutamate NMDA receptor [1]): 26 nM

CCOC1(OCC)C2c3c(OC(C)=O)cccc3C([n+]3ccccc32)C1(C)C (configuration not stated)
Ki (Glutamate NMDA receptor [1]): 26 nM

CCOC1(OCC)C2c3ccc(OC)cc3C([n+]3ccccc32)C1(C)C (configuration not stated)
Ki (Glutamate NMDA receptor [1]): 123 nM

CCOC1(OCC)C2(C)c3ccccc3C([n+]3ccccc32)C1(C)C.[O-][Cl+3]([O-])([O-])[O-] (configuration not stated)
IC50 (Mus musculus [2]; Mus musculus): 32 nM | Ki (Glutamate NMDA receptor [1]): 11 nM

CCOC1(OCC)C2c3ccccc3C([n+]3ccccc32)C1(C)C (racemic) [listing 1 of 2 here]
IC50 (Mus musculus [4]): 260 nM | Ki (Glutamate NMDA receptor [1]): 8 nM

CCOC1(OCC)C2c3ccccc3C([n+]3ccccc32)C1(C)C (racemic) [listing 2 of 2 here]
Ratio [5]: > 384 CC/OC

CCOC1(OCC)C2c3ccccc3C([n+]3ccccc32)C1(C)C (single isomer, unassigned; (+)) [listing 1 of 2 here]
IC50 (Mus musculus [2]; Mus musculus): 50 nM | Ki (Glutamate NMDA receptor [1]): 11 nM

CCOC1(OCC)C2c3ccccc3C([n+]3ccccc32)C1(C)C (single isomer, unassigned; (+)) [listing 2 of 2 here]
inhibition (Mus musculus [6]): 12% | inhibition [7]: 51% | inhibition [8]: 4% | inhibition [9]: 55% | inhibition [10]: 53% | inhibition [11]: 73% | inhibition [12]: 7% | inhibition [13]: 14% | inhibition [14]: 52% | inhibition [15]: 20% | inhibition [16]: 1% | inhibition [17]: 31%

CCOC1(OCC)C2c3ccccc3C([n+]3ccccc32)C1(C)C (single isomer, unassigned; (-)) [listing 1 of 2 here]
IC50 (Mus musculus [2]): 26 nM | Ki (Glutamate NMDA receptor [1]): 4 nM

CCOC1(OCC)C2c3ccccc3C([n+]3ccccc32)C1(C)C (single isomer, unassigned; (-)) [listing 2 of 2 here]
inhibition [18]: 1% | inhibition (Mus musculus [6]): 11% | inhibition [7]: 23% | inhibition [8]: 3% | inhibition [9]: 0% | inhibition [10]: 50% | inhibition [11]: 51% | inhibition [14]: 32% | inhibition [15]: 9% | inhibition [16]: 3% | inhibition [17]: 21%

CCOC1(OCC)C2c3ccccc3C(C1C)[n+]1ccccc12.[O-][Cl+3]([O-])([O-])[O-] (stereo in doubt; 1a)
IC50 (Mus musculus [2]; Mus musculus): 810 nM | Ki (Glutamate NMDA receptor [19]): 115 nM

CCOC1(OCC)C2c3ccccc3C(C1C)[n+]1ccccc12.[O-][Cl+3]([O-])([O-])[O-] (stereo in doubt; 1b)
IC50 (Mus musculus [2]): 1160 nM | Ki (Glutamate NMDA receptor [1]): 34 nM

CCOC1C2c3ccccc3C([n+]3ccccc32)C1(C)C (stereo in doubt; 7a)
Ki (Glutamate NMDA receptor [1]): 465 nM

CCOC1C2c3ccccc3C([n+]3ccccc32)C1(C)C (stereo in doubt; 7b)
Ki (Glutamate NMDA receptor [1]): 1880 nM

C[C@]12N[C@H](Cc3ccccc31)c1ccccc12 [DIZOCILPINE MALEATE]
IC50 (Mus musculus [20]): 5.8 nM

c1ccc(C2(N3CCCCC3)CCCCC2)cc1 [PHENCYCLIDINE]
Ki (Glutamate NMDA receptor [1]): 38 nM
